From ChEMBL document CHEMBL3232831, “Synthetic indole and melatonin derivatives exhibit antimalarial activity on the cell cycle of the human malaria parasite Plasmodium falciparum” (Eur J Med Chem, 2014)

Columns and labels:
Plasmodium falciparum [1] = assay: Antiplasmodial activity against asynchronous culture of Plasmodium falciparum 3D7 infected in erythrocytes assessed as reduction of melatonin-induced increase in parasitemia level at 500 nM after 48 hrs by YOYO-1 staining-based flow cytometry (reference value: 23.5 +/- 6.8 %); type: functional; design: scale not given: the % may be the effect or the level left
Plasmodium falciparum [2] = assay: Antiplasmodial activity against Plasmodium falciparum 3D7 infected in erythrocytes assessed as parasitemia level at 500 nM after 48 hrs by YOYO-1 staining-based flow cytometry relative to control; type: functional
Outline: (§1)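 P. falciparum 3D7 in O+ human erythrocytes, RPMI-1640 with 10% O+ human serum, 92% N2/5% CO2/3% O2. Infected cells exposed 48 h at a single concentration. Then fixed in 2% paraformaldehyde/PBS for 24 h, permeabilized with 0.1% Triton X-100 and stained with 5 nM YOYO-1 for 30 min at 37 °C. Read on 10⁵ cells by flow cytometry. Parasitemia expressed versus solvent control; ≥3 independent experiments, one-way ANOVA with Dunnett's test.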

Plasmodium falciparum [3] = assay: Antiplasmodial activity against ring stage synchronized Plasmodium falciparum 3D7 infected in erythrocytes assessed as parasitemia level after 48 hrs by flow cytometry relative to control; type: functional, organism-based; details: 3D7, 48 h
Outline: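 3D7 culture was synchronized (Lambros) and infected erythrocytes were dosed at ring stage with 10 concentrations from 5 nM to 100 μM for 48 h. Parasitemia was read by YOYO-1 flow cytometry as in the single-dose assay. IC50 was obtained from sigmoid dose–response fits; ≥3 independent experiments.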

Plasmodium falciparum [4] = assay: Antiplasmodial activity against Plasmodium falciparum 3D7 infected in erythrocytes assessed as parasitemia level at 100 nM after 48 hrs by YOYO-1 staining-based flow cytometry relative to control; type: functional; outline: as §1

SMILES | Activity (Plasmodium falciparum [1]) | Activity (Plasmodium falciparum [2]) | IC50 (Plasmodium falciparum [3]) | Activity (Plasmodium falciparum [4])
CCCC(=O)NCCc1c[nH]c2ccc(OC)cc12 | 8.8% | 8% | 19.2 µM | 
CCCCCC(=O)NCCc1c[nH]c2ccccc12 | 6.9% | 6% |  | 
COC(=O)NCCc1c[nH]c2ccccc12 | 10.9% | 11.7% |  | 
CCCCCC(=O)NCCc1c[nH]c2ccc(OC)cc12 | 8.6% | 7.8% | 19.1 µM | 
COc1ccc2[nH]cc(CCNC(=O)c3ccccc3)c2c1 | 9.1% | 10.8% | 2.93 µM | 
COC(=O)NCCc1c[nH]c2ccc(OC)cc12 | 14.5% | 10% |  | 
CCCC(=O)NCCc1c[nH]c2ccccc12 | 11% | 9.2% |  | 
COc1ccc2[nH]cc(CCN)c2c1 [5-METHOXYTRYPTAMINE] | 14.1% | 19.7% |  | 
C[C@H]1Cc2c([nH]c3cc(Cl)c(F)cc23)[C@@]2(N1)C(=O)Nc1ccc(Cl)cc12 [CIPARGAMIN] |  |  | 0.01 µM | 
COc1ccc2[nH]cc(CCNC(C)=O)c2c1 [MELATONIN] | 23.5% |  |  | 21.9%
CC(=O)NCCc1c[nH]c2ccccc12 [NB-ACETYLTRYPTAMINE] | 11.3% | 12.9% |  | 
